Results: PMC4407803 (Journal of medicinal chemistry, 2015)
Read-outs that look alike come from different tables or passages of the source.

Columns and labels:
[1] = system: Jurkat cells (human T-cell leukemia); experiment: In vitro antiproliferative activity; type: cell-based; details: 72 h, read-out: IC50 Jurkat
How it was run: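 Cells grown in RPMI-1640; 8 × 10^3 cells per well, pre-incubated 18 h at 37 °C, 5% CO2. Medium replaced with fresh medium containing test compound at several concentrations (from 10 mM DMSO stocks; DMSO ≤0.25% final), 72 h at 37 °C.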

[2] = system: BNL 1ME A.7R.1 hepatocellular carcinoma tumors; experiment: In vivo antitumor activity, syngeneic hepatocellular carcinoma model; details: Balb/c mice; for tumor growth inhibition vs control (significance): 5 mg/kg intraperitoneally daily
How it was run: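 Male Balb/c mice, 8 weeks old, injected subcutaneously in the dorsal region with 10^7 BNL 1ME A.7R.1 cells in 200 μL sterile PBS. At about 100 mm3, mice were randomized into four groups of 5. Tumors measured by caliper daily for 7 days; V = AB2/2.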

[3] = system: panel of seven human cancer cell lines; experiment: Antiproliferative activity over the panel of seven human cancer cell lines; type: cell-based
How it was run: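 Jurkat, RS4;11 and HL-60 cells grown in RPMI-1640; MCF-7, A549, HeLa and HT-29 cells in DMEM; both media with 10% FBS plus penicillin/streptomycin. 8 × 10^3 cells/well settled 18 h at 37 °C, 5% CO2, then exposed to graded compound for 72 h. DMSO ≤0.25%. MTT viability read.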

[4] = system: PBL not stimulated with PHA; experiment: Cytotoxicity in noncancer cells, resting PBL; type: cell-based; details: Homo sapiens, 72 h, read-out: IC50 PBLresting
How it was run: (§1)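 Peripheral blood lymphocytes from healthy donors isolated on a Lymphoprep gradient, washed, held overnight at 1.0 × 10^6 cells/mL in RPMI-1640 with 10% FBS. Nonadherent cells reseeded at 5 × 10^5 cells/mL. PHA-stimulated set received 2.5 μg/mL PHA; resting set had no PHA. Graded compound for 72 h; viability by MTT.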

[5] = system: PBL stimulated with PHA; experiment: Cytotoxicity in noncancer cells, PHA-stimulated PBL; type: cell-based; details: Homo sapiens, 72 h, read-out: IC50 PBLPHA
How it was run: as §1

[6] = Body weight during in vivo antitumor treatment; set-up: species or system Balb/c mice; details: 3g at the higher dose (10 mg/kg ip)
[7] = system: Jurkat and HeLa cells; experiment: Flow cytometric analysis of cell cycle distribution; type: cell-based, human; details: for lowest concentration giving a rise in G2/M cells: 24 h treatment
How it was run: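 5 × 10^5 HeLa or Jurkat cells exposed to graded compound concentrations for 24 h. Cells collected, fixed in ice-cold 70% ethanol, treated with lysis buffer containing RNase A and 0.1% Triton X-100, then stained with propidium iodide. DNA content measured by flow cytometry; phase distribution derived from DNA histograms.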

[8] = system: HUVECs; experiment: HUVEC motility; type: cell-based, human
How it was run: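 Primary cord-vein HUVECs (passages 1–6) grown to confluence (1 × 10^5 seeded) on 0.1% collagen type I. Monolayer scratched with a pipet tip, washed with PBS, then exposed to test compound. Wells photographed at intervals (6 and 24 h). Wound width measured in four areas and compared with initial width. Three independent experiments; significance versus untreated control.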

[9] = system: HUVECs; experiment: Disruption of HUVEC capillary-like tubules on Matrigel; type: cell-based, human; details: 1 h or 3 h incubation
How it was run: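 HUVECs isolated from umbilical cord veins, kept in M200 with low-serum growth supplement, and used at passages 1–6. Matrigel gelled 30 min at 37 °C, overlaid with 6 × 10^4 cells; tubules allowed to form for 6 h. Compound then added for 1 or 3 h. Five fields/well photographed at 10×. Image analysis quantified tubule length, mesh area/number, % area covered and branch points. Three independent experiments.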

[10] = system: chick embryo chorioallantoic membrane (CAM) blood vessels; experiment: CAM assay in fertilized chicken eggs; type: in vivo
[11] = system: BL6-B16 murine melanoma tumor blood vessels; experiment: Antivascular activity in vivo, CD31 vessel count in BL6-B16 melanoma; details: 30 mg/kg ip, 24 h, C57BL/6 mice, P < 0.05
How it was run: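 Six-week-old C57BL/6 mice received 10^5 BL6-B16 melanoma cells in PBS subcutaneously in the dorsolateral flank. At 300 mm3 tumor volume, a single ip dose of 30 mg/kg in DMSO (50 μL) was given. Tumors excised 24 h later, OCT-embedded, frozen, cut into 4–5 μm cryosections. Stained with rat anti-mouse CD31 (1:200) and biotinylated anti-rat secondary. CD31+ vessels counted in 5 fields/section (40× objective); five mice/group.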

[12] = system: HeLa cells; experiment: Annexin-V/PI apoptosis assay; type: cell-based, human; details: 24 or 48 h
How it was run: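 HeLa cells exposed to test compound for 24 or 48 h. Cells harvested and double-stained with annexin-V-FITC and PI. Surface phosphatidylserine exposure read by flow cytometry.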

[13] = system: HeLa cells; experiment: Mitochondrial membrane potential; type: cell-based, human; details: 24 or 48 h
How it was run: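 HeLa cells exposed to compound for 24 or 48 h, then stained with H2-DCFDA for reactive oxygen species. Fluorescence read by flow cytometry. Parallel JC-1 staining assessed mitochondrial membrane potential. Three independent experiments.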

[14] = system: HeLa cells; experiment: Western blot analysis of caspases and Bcl-2 family proteins; type: cell-based, human; details: for Mcl-1 expression: 48 h, 100 and 250 nM
How it was run: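 Treated HeLa cells washed in cold PBS and lysed on ice for 30 min. Lysates cleared at 15000g, 4 °C, for 10 min; protein measured by BCA. 10 μg protein resolved on 7.5–15% SDS-PAGE and transferred to PVDF. Membranes blocked in 5% BSA/Tween-PBS overnight at 4 °C. Primary antibodies (e.g., Mcl-1) applied 2 h at room temperature, then peroxidase secondary for 60 min; ECL detection. β-actin reprobe used as loading control.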

[15] = read-out: average IC50 over the seven cell lines
[16] = read-out: IC50 values range in the seven cell lines

SMILES: COc1ccc(/C=C\c2cc(OC)c(OC)c(OC)c2)cc1O [CA-4, combretastatin A-4]
- IC50 [1]: 5 ± 0.6 nM

SMILES: COc1ccc(/C=C\c2cc(OC)c(OC)c(OC)c2)cc1OP(=O)([O-])[O-].[Na+].[Na+] [CA-4P, combretastatin A-4 phosphate, reference compound]
- tumor growth inhibition vs control (significance) [2]: significant relative to the control

SMILES: COC(=O)c1oc2ccccc2c1Nc1cc(OC)c(OC)c(OC)c1 [Compound 3a, Methyl 3-[(3,4,5-Trimethoxyphenyl)amino]benzofuran-2-carboxylate]
- IC50 [3, 15]: 3300 nM

SMILES: COC(=O)c1oc2cc(OC)ccc2c1Nc1cc(OC)c(OC)c(OC)c1 [Compound 3g, Methyl 3-(3,4,5-Trimethoxyphenylamino)-6-methoxybenzofuran-2-carboxylate]
- IC50 [4]: > 10000 nM
- IC50 [5]: > 10000 nM
- IC50 [3, 16]: 0.3 to 27 nM
- tumor growth inhibition vs control (significance) [2]: did not reach statistical significance
- reduction in tumor growth compared with vehicle ([2]; 10 mg/kg intraperitoneally daily): 44.5%
- body weight change during treatment [6]: only a small decrease in body weight
- lowest concentration giving a rise in G2/M cells [7]: 60 nM
- concentration with statistically significant arrest of HUVEC motility ([8]; 6 h incubation): 25 nM
- concentration with highly significant arrest of HUVEC motility ([8]; after 24 h, lowest tested concentration): 5 nM
- HUVEC motility ([8]; scratch wound): very efficient in arresting cell motility
- effect on preformed HUVEC tubule-like network [9]: clearly disrupted the network of HUVECs
- blood vessel number, compound alone ([10]; 100 pmol/egg, without FGF): did not induce blood vessels to increase in number
- FGF-induced increase of blood vessels ([10]; FGF 100 ng/egg, even at 1 pmol/egg): strongly reduced
- reduction in number of CD31-positive tumor vessels [11]: about 20%
- apoptosis (annexin-V) [12]: accumulation of annexin-V positive cells
- ROS production (H2-DCFDA) [13]: production of significant amounts of ROS
- mitochondrial transmembrane potential (JC-1) [13]: time- and concentration-dependent increase in the proportion of cells with depolarized mitochondria
- caspase activation (immunoblot) [14]: activation of caspase-9 and caspase-3 in a time- and concentration-dependent manner
- Mcl-1 expression [14]: strongly down-regulated

SMILES: CCOC(=O)c1oc2cc(OC)ccc2c1Nc1cc(OC)c(OC)c(OC)c1 [Compound 3h, Ethyl 3-(3,4,5-Trimethoxyphenylamino)-6-methoxybenzofuran-2-carboxylate]
- IC50 [4]: > 10000 nM
- IC50 [3, 16]: 13 to 100 nM
- IC50 [3, 15]: 34 nM
- cells arrested in G2/M ([7]; 24 h, at higher concentrations): more than 70%
- lowest concentration giving a rise in G2/M cells [7]: 60 nM
- apoptosis (annexin-V) [12]: accumulation of annexin-V positive cells
- ROS production (H2-DCFDA) [13]: production of significant amounts of ROS
- mitochondrial transmembrane potential (JC-1) [13]: time- and concentration-dependent increase in the proportion of cells with depolarized mitochondria
- caspase activation (immunoblot) [14]: activation of caspase-9 and caspase-3 in a time- and concentration-dependent manner
- Mcl-1 expression [14]: strongly down-regulated

SMILES: COC(=O)c1oc2c(OC)cccc2c1Nc1cc(OC)c(OC)c(OC)c1 [Compound 3i, Methyl 3-(3,4,5-Trimethoxyphenylamino)-7-methoxybenzofuran-2-carboxylate]
- IC50 [3, 15]: 370 nM

SMILES: CCOC(=O)c1oc2c(OC)cccc2c1Nc1cc(OC)c(OC)c(OC)c1 [Compound 3j, Ethyl 3-(3,4,5-Trimethoxyphenylamino)-7-methoxybenzofuran-2-carboxylate]
- IC50 [3, 15]: 670 nM
